Experimental data from ChEMBL document CHEMBL4339200, “Structure-based Discovery of Phenyl (3-Phenylpyrrolidin-3-yl)sulfones as Selective, Orally Active RORγt Inverse Agonists” (ACS Med Chem Lett, 2019).
The source made the active and inactive calls. No cut-off for these calls is given here.

Columns and labels:
[1] = Half life in mouse liver microsomes; format: ADME, Microsome
[2] = Tmax in Balb/c mouse at 10 mg/kg, po; format: ADME, organism-based; details: in vivo
Procedure, shortened: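 Balb/c mice given a single intravenous dose of 2 mg/kg or an oral dose of 10 mg/kg. Plasma exposure was followed to derive Cmax, Tmax, AUC, t1/2, clearance, Vss and oral bioavailability (F).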

[3] = target: T1, Nuclear receptor ROR-alpha (Homo sapiens) (UniProt P35398); assay: Agonist activity at GAL4-fused RORalpha LBD (272 to 556 residues) (unknown origin) expressed in human Jurkat cells measured after 18 hrs by native IL17 promoter driven steady-glo luciferase assay; format: cell-based
T1 sequence (whole entry): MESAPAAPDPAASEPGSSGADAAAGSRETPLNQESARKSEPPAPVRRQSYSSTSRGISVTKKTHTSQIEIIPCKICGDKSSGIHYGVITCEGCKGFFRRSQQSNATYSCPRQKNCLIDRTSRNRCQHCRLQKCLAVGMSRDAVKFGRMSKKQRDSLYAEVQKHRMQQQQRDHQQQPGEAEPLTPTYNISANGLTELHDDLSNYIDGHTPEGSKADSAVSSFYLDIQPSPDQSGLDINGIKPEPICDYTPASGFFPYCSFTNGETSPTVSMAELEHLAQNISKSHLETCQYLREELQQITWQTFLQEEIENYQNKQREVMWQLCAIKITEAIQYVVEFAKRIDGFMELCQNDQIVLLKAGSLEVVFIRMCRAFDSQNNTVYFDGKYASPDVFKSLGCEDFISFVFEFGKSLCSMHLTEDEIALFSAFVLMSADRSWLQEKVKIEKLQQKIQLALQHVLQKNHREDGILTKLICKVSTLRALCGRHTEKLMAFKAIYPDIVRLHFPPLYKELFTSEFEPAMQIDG

[4] = target: T2, Nuclear receptor ROR-beta (Homo sapiens) (UniProt Q92753); assay: Inverse agonist activity at GAL4-fused RORbeta LBD (200 to 559 residues) (unknown origin) expressed in human Jurkat cells measured after 18 hrs by native IL17 promoter driven steady-glo luciferase assay; format: cell-based
T2 sequence (whole entry): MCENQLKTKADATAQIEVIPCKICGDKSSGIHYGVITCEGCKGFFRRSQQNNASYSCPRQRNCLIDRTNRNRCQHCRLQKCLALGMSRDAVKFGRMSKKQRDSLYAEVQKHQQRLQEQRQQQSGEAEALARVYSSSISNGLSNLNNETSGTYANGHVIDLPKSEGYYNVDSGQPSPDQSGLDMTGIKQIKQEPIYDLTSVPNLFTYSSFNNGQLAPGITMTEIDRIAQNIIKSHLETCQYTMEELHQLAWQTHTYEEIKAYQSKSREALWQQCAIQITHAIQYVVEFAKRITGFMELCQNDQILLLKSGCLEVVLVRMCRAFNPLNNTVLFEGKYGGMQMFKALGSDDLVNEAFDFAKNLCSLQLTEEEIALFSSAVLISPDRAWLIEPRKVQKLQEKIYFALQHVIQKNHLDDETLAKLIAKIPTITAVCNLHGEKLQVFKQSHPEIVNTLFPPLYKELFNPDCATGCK

PXR (NR1I2) = target: T3, PXR (NR1I2) (Homo sapiens, UniProt O75469); assay: Transactivation of PXR in human HepG2 cells relative to rifampicin; format: ADME, cell-based; details: read-out: %max
T3 sequence (O75469 whole entry): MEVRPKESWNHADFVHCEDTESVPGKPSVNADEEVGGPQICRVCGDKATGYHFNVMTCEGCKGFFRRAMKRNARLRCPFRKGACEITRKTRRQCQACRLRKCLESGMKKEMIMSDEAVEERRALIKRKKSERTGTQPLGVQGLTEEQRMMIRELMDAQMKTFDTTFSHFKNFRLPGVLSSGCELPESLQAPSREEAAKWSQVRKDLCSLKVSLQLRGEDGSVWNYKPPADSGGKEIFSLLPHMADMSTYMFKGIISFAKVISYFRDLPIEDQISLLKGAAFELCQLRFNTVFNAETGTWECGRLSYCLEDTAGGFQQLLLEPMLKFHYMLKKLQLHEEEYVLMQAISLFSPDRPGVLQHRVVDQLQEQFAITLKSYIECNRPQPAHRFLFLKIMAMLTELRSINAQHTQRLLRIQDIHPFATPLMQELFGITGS

Cytochrome P450 3A4 = Cytochrome P450 3A4 (Homo sapiens, UniProt P08684); assay: Inhibition of CYP3A4 (unknown origin); format: ADME
Cytochrome P450 3A4, sequence (P08684 whole entry): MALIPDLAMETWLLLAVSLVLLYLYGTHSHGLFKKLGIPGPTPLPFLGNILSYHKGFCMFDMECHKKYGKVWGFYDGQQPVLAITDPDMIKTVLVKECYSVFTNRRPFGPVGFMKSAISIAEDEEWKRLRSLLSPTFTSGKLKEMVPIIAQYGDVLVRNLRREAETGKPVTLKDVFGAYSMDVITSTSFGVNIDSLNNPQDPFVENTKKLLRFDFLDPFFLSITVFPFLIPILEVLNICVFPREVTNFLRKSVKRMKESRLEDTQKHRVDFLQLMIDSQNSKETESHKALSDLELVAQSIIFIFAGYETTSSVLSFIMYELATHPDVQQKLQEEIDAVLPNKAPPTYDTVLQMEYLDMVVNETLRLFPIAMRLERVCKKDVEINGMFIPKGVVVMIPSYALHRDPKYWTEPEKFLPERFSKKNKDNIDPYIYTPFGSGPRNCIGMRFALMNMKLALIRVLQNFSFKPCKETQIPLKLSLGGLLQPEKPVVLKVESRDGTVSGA

[5] = target: T4, Nuclear receptor subfamily 1 group I member 2 (Homo sapiens, UniProt O75469); assay: Transactivation of PXR in human HepG2 cells; format: ADME, cell-based
T4 sequence (O75469 whole entry): T3 sequence (O75469 whole entry)

half-life [1]: > 2 h
Tmax [2]: 2 h
Activity [3]: inactive
Activity [4]: inactive
Emax (PXR (NR1I2)): 18%
IC50 (Cytochrome P450 3A4): > 20 µM
EC50 [5]: > 50 µM
SMILES: O=C(O)[C@H]1CC[C@H](C(=O)N2CC[C@](c3ccc(C(F)(C(F)(F)F)C(F)(F)F)cc3)(S(=O)(=O)c3ccc(F)cc3)C2)CC1
